Data reported in ChEMBL document CHEMBL5523695, “Discovery of small molecule benzothiazole and indole derivatives tackling tau 2N4R and α-synuclein fibrils” (Bioorg Med Chem, 2024).
Calls of active or inactive are those of the source. No cut-off for these calls is given here.

Legend:
[1] = target: T1, Microtubule-associated protein tau (Homo sapiens, UniProt P10636); experiment: Inhibition of arachidonic acid-induced full-length four-repeat tau 2N4R (unknown origin) aggregation measured upto 19 hrs by TEM analysis
T1 sequence (P10636 whole entry, the tested form may be a part): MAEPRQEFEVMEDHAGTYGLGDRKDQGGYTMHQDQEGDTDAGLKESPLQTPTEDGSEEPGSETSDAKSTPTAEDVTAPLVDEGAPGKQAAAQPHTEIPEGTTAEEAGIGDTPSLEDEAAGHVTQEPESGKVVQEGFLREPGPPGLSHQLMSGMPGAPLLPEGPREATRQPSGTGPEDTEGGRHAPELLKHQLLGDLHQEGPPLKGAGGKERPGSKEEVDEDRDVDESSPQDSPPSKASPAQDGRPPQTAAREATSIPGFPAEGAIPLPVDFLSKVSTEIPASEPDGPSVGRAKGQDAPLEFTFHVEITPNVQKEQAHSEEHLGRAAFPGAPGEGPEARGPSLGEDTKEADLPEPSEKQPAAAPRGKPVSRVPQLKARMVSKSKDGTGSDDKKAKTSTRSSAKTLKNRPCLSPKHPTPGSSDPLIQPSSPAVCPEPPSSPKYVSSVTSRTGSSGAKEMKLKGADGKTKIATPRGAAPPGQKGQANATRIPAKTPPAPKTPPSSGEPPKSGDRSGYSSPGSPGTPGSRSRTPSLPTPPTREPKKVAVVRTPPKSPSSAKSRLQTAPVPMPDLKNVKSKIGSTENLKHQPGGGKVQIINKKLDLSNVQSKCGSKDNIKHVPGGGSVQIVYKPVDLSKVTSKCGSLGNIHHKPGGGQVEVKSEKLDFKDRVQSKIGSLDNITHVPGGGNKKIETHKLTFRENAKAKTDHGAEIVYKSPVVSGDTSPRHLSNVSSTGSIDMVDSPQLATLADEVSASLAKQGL

[2] = target: Alpha-synuclein (Homo sapiens) (UniProt P37840); experiment: (§1) Inhibition of alpha-syn inclusion formation in human M17D cells expressing doxycyclin-inducible alpha-syn-S3K::YFP inclusion-prone fusion protein assessed as reduction in inclusions treated with compound starting from 24 hrs post plating followed by doxycyclin addition at 48 hrs and measured 96 hrs post plating by Incucyte-based analysis; assay type: cell-based; conditions: time 72.0 hrs
How it was run: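 M17D-TR/αS-3K::YFP cells seeded at 30,000 per well and dosed 24 h post-plating at 1.25–40 μM (vehicle 0.1 % DMSO). Transgene induced at 48 h with dox at 1 μg/mL final. At 96 h, Incucyte analysis of punctate YFP inclusions, expressed as fold change vs DMSO. Two independent experiments, 6–12 wells total, mean ± SD, Dunnett's post-hoc test.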

[3] = target: T1, Microtubule-associated protein tau; experiment: Inhibition of tau 2N4R (unknown origin) aggregation expressed in Escherichia coli Rosetta BL21 cells assessed as reduction in oligomer formation at 50 to 200 uM incubated for 10 mins in presence of 53W light exposure for 60 sec by PICUP assay; conditions: dose 50-200 µM
How it was run: (§2)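 Tau 2N4R or 0N4R, expressed in-house from a pET30a construct in E. coli Rosetta BL21 and purified by heat step plus SP cation exchange, used at 10 μM in 10 mM phosphate buffer. Compound at 50, 100 and 200 μM. Ru(bpy)3 at 300 μM and APS at 6 mM, 60 s light exposure. Samples boiled at 95 °C for 10 min in reducing Laemmli buffer, then 16 % SDS-PAGE with Coomassie.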

[4] = target: T1, Microtubule-associated protein tau; experiment: Inhibition of unfolded tau 2N4R (unknown origin) aggregation expressed in Escherichia coli Rosetta BL21 cells assessed as reduction in formation of large dense accumulation of tau fibrils at 100 uM measured after 72 hrs by TEM analysis
How it was run: (§3)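 Recombinant tau 2N4R (6 μM) incubated with compound at 100 μM, or 0.25 % DMSO, in 10 mM PBS pH 7.4 for 72 h at 37 °C. Placed on Formvar-carbon copper grids for 1 min, rinsed, and negatively stained with 1 % uranyl acetate. TEM at 40k magnification, 100 kV.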

[5] = target: T1, Microtubule-associated protein tau; experiment: Inhibition of human tau 0N4R aggregation expressed in Escherichia coli Rosetta BL21 cells assessed as reduction in oligomer formation at 50 to 200 uM incubated for 10 mins in presence of 53W light exposure for 60 sec by PICUP assay; conditions: dose 50-200 µM; how it was run: as §2
[6] = target: T1, Microtubule-associated protein tau; experiment: Inhibition of unfolded tau 2N4R (unknown origin) aggregation expressed in Escherichia coli Rosetta BL21 cells assessed as reduction in protein fibril formation at 100 uM measured after 72 hrs by TEM analysis; how it was run: as §3
[7] = target: Alpha-synuclein (Homo sapiens) (UniProt P37840); experiment: Inhibition of recombinant alpha-Synuclein (unknown origin) aggregation assessed as reduction in protein fibril formation at 100 uM measured after 68 hrs by TEM analysis
How it was run: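 α-Syn (2 μM) samples taken from the ThT kinetic runs after about 68 h at 37 °C, compound at 100 μM, vehicle 0.25 % DMSO. Applied to Formvar-carbon copper grids for 1 min, washed, and stained with 1 % uranyl acetate for 1 min. Imaged by TEM at 40k magnification, 100 kV.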

[8] = target: Alpha-synuclein (Homo sapiens) (UniProt P37840); experiment: Inhibition of recombinant alpha-Synuclein (unknown origin) aggregation assessed as reduction in fluorescence intensity by measuring residual activity at 100 uM measured every 20 mins for 40 to 70 hrs by Thioflavin T based fluorescence analysis relative to control; conditions: time 40-70 hrs
How it was run: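 Recombinant α-syn (2 μM final) in 10 mM PBS pH 7.4 with 0.5 mM SDS and 300 mM NaCl. Compound at 100 μM final, ThT 20 μM, one borosilicate bead per well. Read at 37 °C every 20 min after 10 s shaking, ex 440/em 485 nm, for 40–70 h. Background was ThT plus 0.25 % DMSO without protein. Plateau fluorescence expressed as % of control, triplicates, mean ± SEM.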

[9] = target: T1, Microtubule-associated protein tau; experiment: Inhibition of unfolded tau 2N4R (unknown origin) aggregation expressed in Escherichia coli Rosetta BL21 cells assessed as reduction in short and fine needle like fibrils at 100 uM measured after 72 hrs by TEM analysis; how it was run: as §3
[10] = target: T1, Microtubule-associated protein tau; experiment: Inhibition of unfolded tau 2N4R (unknown origin) aggregation expressed in Escherichia coli Rosetta BL21 cells assessed as appearance of rounded structures at 100 uM measured after 72 hrs by TEM analysis; how it was run: as §3
[11] = as §1, with “Cytotoxicity against” for “Inhibition of alpha-syn inclusion formation in”, “cell confluency at 5 to 40 uM” for “inclusions”; assay type: toxicity; conditions: 72 h, dose 5-40 µM
How it was run: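 Dox-inducible M17D-TR/αS-3K::YFP neuroblastoma cells seeded at 30,000 per well. Compound added 24 h after plating at 1.25–40 μM, with 0.1 % DMSO as vehicle. Dox at 1 μg/mL final was added at 48 h. At 96 h, Incucyte imaging gave confluence fold change vs vehicle. N = 2 independent experiments, 6–12 wells total. Mean ± SD, one-way ANOVA with Dunnett's test.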

[12] = target: Alpha-synuclein (Homo sapiens) (UniProt P37840); experiment: Inhibition of alpha-syn (unknown origin) aggregation assessed as reduction in fluorescence by Thioflavin-T based fluorescence analysis relative to control; conditions: concentration not given here
How it was run: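 Recombinant α-syn monomer (2 μM final, diluted from a 280 μM stock in 20 mM Tris-HCl pH 7.4) in 10 mM PBS pH 7.4 with 0.5 mM SDS and 300 mM NaCl, one glass bead per well. Compound 100 μM final, ThT 20 μM, 0.25% DMSO. Ex/em 440/485 nm, read every 20 min at 37 °C with shaking, 40–70 h. Triplicates. Plateau fluorescence as % of control, background-corrected.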

SMILES: CCC(/C=C1\Sc2ccc(OC)cc2N1CCO)=C\c1sc2ccc(OC)cc2[n+]1CCO
- IC50 [1]: 300 nM

SMILES: O=C(Nc1ccc([N+](=O)[O-])cc1)Nc1ccc2cc[nH]c2c1
- inhibition [2]: Dose-Dependent Effect
- inhibition [3]: inactive
- inhibition [4]: Active
- inhibition [5]: inactive
- inhibition [6]: Active
- inhibition [7]: Active
- Activity [8]: 3.6%
- inhibition [9]: Active
- inhibition [10]: Active
- Activity [11]: Toxic

SMILES: O=C(O[C@@H]1Cc2c(O)cc(O)cc2O[C@@H]1c1cc(O)c(O)c(O)c1)c1cc(O)c(O)c(O)c1
- inhibition [12]: 90%
